The structures appear in SMILES notation.

Series [1] has as its target T1, ATP-dependent translocase ABCB1 (Homo sapiens, UniProt P08183). The series is described as follows: Inhibition of p-gp in doxorubicin-resistant human Saos2 cells assessed as potentiation of doxorubicin-induced cytotoxicity by measuring cell survival at 1 ug/mL pretreated for 30 mins followed by 1 ug/mL doxorubicin addition measured after 72 hrs by MTT assay relative to doxorubicin-treated cell. The format is cell-based. As to conditions: saos-2, 72 h; call rule not given here. In outline:
(§1)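 MTT survival assay. Cells seeded 24 h beforehand (1 × 10^4 SAOS-2-DX or 5 × 10^3 Me30966 per well). Voacamine 0.5 or 1.0 μg/mL given alone or 30 min before doxorubicin (Me30966: 0.1 or 0.5 μg/mL; SAOS-2-DX: 0.5 or 1.0 μg/mL). Read at 24 h for Me30966 and 72 h for SAOS-2-DX. Three independent experiments, mean ± SD.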
Background: Formazan colour is commonly taken as a measure of viable cells.

Series [2] in a line: Cytotoxicity against doxorubicin-resistant human Saos2 cells assessed as effect on cell survival up to 1 ug/mL after 72 hrs by MTT assay. The format is cell-based. As to conditions: saos-2, 72 h. In outline:
as §1

For series [3], the target named is T1, ATP-dependent translocase ABCB1. Nature of the series: Inhibition of p-gp in doxorubicin-resistant human Saos2 cells assessed as increase in intracellular doxorubicin retention at 1 ug/mL after 2 hrs by flow cytometric analysis. The series is classed as cell-based. As to conditions: saos-2, 2 h. The method, boiled down: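 Efflux by flow cytometry. Cells loaded 1 h with 1.0 μg/mL doxorubicin, washed in PBS, then reincubated 2 h at 37 °C in drug-free medium with or without voacamine (1.0 μg/mL) or cyclosporin A (5.0 μM). Detached, resuspended in ice-cold PBS, analysed for retained doxorubicin fluorescence. Three independent experiments, mean ± SD.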

Series [4] shares this target. Nature of the series: Inhibition of p-gp in doxorubicin-resistant human Saos2 cells assessed as increase in doxorubicin uptake at 1 ug/mL after 3 hrs by flow cytometric analysis. The format is cell-based. The note with it: saos-2, 3 h. In outline:
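Doxorubicin accumulation by flow cytometry. Osteosarcoma or melanoma cells exposed for 3 h to doxorubicin 1.0 μg/mL alone, with voacamine 1.0 μg/mL, or with cyclosporin A 5.0 μM (control). Cells detached with EDTA/trypsin (10^6 cells/mL), resuspended in ice-cold PBS, 488 nm excitation. Three independent experiments, mean ± SD.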

Series [5] is described as follows: Cytotoxicity against wild type human Saos2 cells assessed as cell mortality at 5 ug/mL after 24 hrs by trypan blue staining-based flow cytometric analysis. The note with it: saos-2, 24 h. In outline:
(§2)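 Trypan blue exclusion read by flow cytometry. Cells exposed to voacamine at 0.1, 1.0 or 5.0 μg/mL (in DMSO; DMSO-only cultures as extra control) for 4 or 24 h, resuspended in ice-cold PBS, stained with trypan blue (final 0.8 μM) and analysed at once; % dead cells. Three independent experiments, mean ± SD.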

Series [6] deals with T1, ATP-dependent translocase ABCB1. The series is described as follows: Inhibition of p-gp in doxorubicin-resistant human Saos2 cells assessed as intracellular doxorubicin distribution in nuclei at 1 ug/mL after 2 to 3 hrs by laser scanning confocal microscopic analysis. The format is cell-based. As to conditions: saos-2. The method, boiled down:
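Living SAOS-2-DX cells, with SAOS-2-WT for reference, treated with doxorubicin alone or with voacamine or cyclosporin A as in the flow cytometry uptake/efflux protocol. Intracellular, including nuclear, doxorubicin fluorescence located by laser scanning confocal microscopy.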

A short description of series [7]: Cytotoxicity against human AG1522 cells assessed as cell mortality at 0.1 to 5 ug/mL after 4 hrs by trypan blue staining-based flow cytometric analysis. In outline:
as §2
(Flow cytometry measures light scatter and fluorescence of single cells or particles in a stream.)

Series [8] is described as follows: Cytotoxicity against P-gp-deficient human Me30966 cells assessed as effect on cell survival at 0.5 to 1 ug/mL pretreated for 30 mins followed by 1 ug/mL doxorubicin addition measured after 24 hrs by MTT assay relative to doxorubicin-treated cell. The format is ADME, cell-based.
Series [9] is described as follows: Cytotoxicity against P-gp-deficient human Me30966 cells assessed as cell mortality at 0.1 to 5 ug/mL after 4 hrs by trypan blue staining-based flow cytometric analysis. The series is classed as ADME. In outline:
as §2

A short description of series [10]: Cytotoxicity against P-gp-deficient human Me30966 cells assessed as induction of morphological changes at 1 ug/mL by phase contrast microscopic analysis. The format is ADME, cell-based. In outline:
(§3)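 Monolayers viewed by phase contrast microscopy against untreated controls. SAOS-2-DX given 1.0 μg/mL voacamine plus 1.0 μg/mL doxorubicin; Me30966 given 1.0 μg/mL voacamine plus 0.5 μg/mL doxorubicin.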

Series [11] in a line: Cytotoxicity against doxorubicin-resistant human Saos2 cells assessed as induction of morphological changes at 1 ug/mL by phase contrast microscopic analysis. As to conditions: saos-2. The format is cell-based. In outline:
as §3

The nature of series [12]: Cytotoxicity against P-gp-deficient human Me30966 cells assessed as cell mortality at 5 ug/mL after 24 hrs by trypan blue staining-based flow cytometric analysis. The format is ADME. In outline: as §2
The target of series [13] is T1, ATP-dependent translocase ABCB1. Nature of the series: Inhibition of p-gp in doxorubicin-resistant human Saos2 cells assessed as potentiation of 1 ug/mL doxorubicin-induced cytotoxicity by measuring induction of morphological changes at 1 ug/mL by phase contrast microscopic analysis. The format is cell-based. The note with it: saos-2. In outline: as §3
The nature of series [14]: Cytotoxicity against wild type human Saos2 cells assessed as cell mortality at 0.1 to 5 ug/mL after 4 hrs by trypan blue staining-based flow cytometric analysis. As to conditions: saos-2, 4 h. The method, boiled down:
as §2

The target in the next series is P-gp (ABCB1) (Homo sapiens, UniProt P08183). The series is described as follows: Inhibition of p-gp in doxorubicin-resistant human Saos2 cells assessed as potentiation of doxorubicin-induced cytotoxicity by measuring cell survival at 1 ug/mL pretreated for 30 mins followed by 0.5 ug/mL doxorubicin addition measured after 72 hrs by MTT assay relative to doxorubicin-treated cell. The note with it: probe doxorubicin, read-out: Survival. The series is classed as cell-based, SAOS-2. In outline: as §1

Series [15] addresses T1, ATP-dependent translocase ABCB1. Nature of the series: Inhibition of p-gp in doxorubicin-resistant human Saos2 cells assessed as potentiation of doxorubicin-induced cytotoxicity by measuring cell survival at 0.5 ug/mL pretreated for 30 mins followed by 1 ug/mL doxorubicin addition measured after 72 hrs by MTT assay relative to doxorubicin-treated cell. The note with it: saos-2, 72 h. The format is cell-based. In outline:
as §1

The nature of series [16]: Cytotoxicity against doxorubicin-resistant human Saos2 cells assessed as cell mortality at 0.1 to 5 ug/mL after 4 hrs by trypan blue staining-based flow cytometric analysis. The note with it: saos-2, 4 h. The method, boiled down: as §2
A short description of series [17]: Cytotoxicity against human AG1522 cells assessed as cell mortality at 5 ug/mL after 24 hrs by trypan blue staining-based flow cytometric analysis. In outline:
as §2

A short description of series [18]: Cytotoxicity against doxorubicin-resistant human Saos2 cells assessed as cell mortality at 5 ug/mL after 24 hrs by trypan blue staining-based flow cytometric analysis. The note with it: saos-2, 24 h. In outline:
as §2

Series [19] addresses T1, ATP-dependent translocase ABCB1. Nature of the series: Inhibition of p-gp in doxorubicin-resistant human Saos2 cells assessed as potentiation of doxorubicin-induced cytotoxicity by measuring cell survival at 0.5 ug/mL pretreated for 30 mins followed by 0.5 ug/mL doxorubicin addition measured after 72 hrs by MTT assay relative to doxorubicin-treated cell. The series is classed as cell-based. The note with it: saos-2, 72 h. The method, boiled down:
as §1

T1 sequence (P08183 whole entry): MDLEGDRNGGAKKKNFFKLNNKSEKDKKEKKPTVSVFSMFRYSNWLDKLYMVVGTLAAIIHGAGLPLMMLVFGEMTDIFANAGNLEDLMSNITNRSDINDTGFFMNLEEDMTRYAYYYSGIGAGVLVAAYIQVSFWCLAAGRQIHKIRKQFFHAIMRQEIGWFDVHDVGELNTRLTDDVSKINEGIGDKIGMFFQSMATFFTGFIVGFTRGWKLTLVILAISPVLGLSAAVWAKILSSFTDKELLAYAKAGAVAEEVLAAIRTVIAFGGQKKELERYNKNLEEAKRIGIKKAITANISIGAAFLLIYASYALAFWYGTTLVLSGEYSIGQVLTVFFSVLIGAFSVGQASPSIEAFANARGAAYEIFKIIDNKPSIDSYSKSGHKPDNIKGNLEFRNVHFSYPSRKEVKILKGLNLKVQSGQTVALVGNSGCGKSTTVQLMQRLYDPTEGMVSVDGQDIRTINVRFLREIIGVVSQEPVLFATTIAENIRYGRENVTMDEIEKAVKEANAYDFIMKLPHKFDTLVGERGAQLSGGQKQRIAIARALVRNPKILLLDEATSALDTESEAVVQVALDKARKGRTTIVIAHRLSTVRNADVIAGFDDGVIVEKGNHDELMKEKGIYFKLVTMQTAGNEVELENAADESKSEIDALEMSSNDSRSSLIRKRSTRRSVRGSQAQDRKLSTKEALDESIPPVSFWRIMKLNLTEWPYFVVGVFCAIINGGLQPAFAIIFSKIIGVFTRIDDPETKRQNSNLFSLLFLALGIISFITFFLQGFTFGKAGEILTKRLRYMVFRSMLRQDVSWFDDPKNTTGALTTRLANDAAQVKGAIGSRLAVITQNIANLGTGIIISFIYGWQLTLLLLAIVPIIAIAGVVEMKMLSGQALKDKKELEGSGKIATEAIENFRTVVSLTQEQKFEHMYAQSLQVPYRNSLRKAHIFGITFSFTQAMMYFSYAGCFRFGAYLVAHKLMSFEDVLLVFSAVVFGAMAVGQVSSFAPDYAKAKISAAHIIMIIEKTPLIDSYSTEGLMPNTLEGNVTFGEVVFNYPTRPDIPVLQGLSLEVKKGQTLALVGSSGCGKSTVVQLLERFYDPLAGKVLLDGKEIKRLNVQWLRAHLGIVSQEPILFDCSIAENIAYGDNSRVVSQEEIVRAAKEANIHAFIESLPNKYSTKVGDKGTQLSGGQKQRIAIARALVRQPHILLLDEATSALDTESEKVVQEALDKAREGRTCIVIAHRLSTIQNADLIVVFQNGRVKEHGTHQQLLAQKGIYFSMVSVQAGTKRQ
Chain of P-gp (ABCB1) (P08183 whole entry): as above

For `CC=C1CN(C)C2Cc3c([nH]c4ccccc34)C(c3cc4[nH]c5c(c4cc3OC)CCN3CC4CC(CC)C3C5(C(=O)OC)C4)CC1C2C(=O)OC` (stereo not given) [VOACAMINE], the “inhibition (INH)” value in [1], in series [3], in series [4], in series [6], in series [13] and in [15] was “Active” in each case. Also, in series [19], the “inhibition (INH)” value is reported as “Active”. Further, the Activity entry is reported as “Non-toxic” in series [2]; “Toxic” in series [5]; “Non-toxic” in series [7]; “Non-toxic” in series [8]; “Non-toxic” in [9]; “Non-toxic” in series [10]. In addition, the Activity result is listed as “Non-toxic” in [11]; “Toxic” in series [12]; “Non-toxic” in series [14]; “Non-toxic” in series [16]; “Toxic” in series [17]; “Toxic” in series [18]. Besides, the viability at 72 h, 1 ug/mL at P-gp (ABCB1) was determined as 50%.

The values above are taken from ChEMBL document CHEMBL3259756 (J Nat Prod, 2014).
